This is a sample that favours compounds with a hit; in the whole collection about 6.1% have one here.
Yeast growth inh: reduces growth of yeast BB579 in restrictive medium; S. cerevisiae BB579 growth, OD615, 48 h; inhibition, % at 10 µM; actives 0.51% (n = 140,000); AID 804;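 active = inhibition above a set limit, 3 SD over the mean compound inhibition, cut at about 44% in these data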
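Material: Saccharomyces cerevisiae DeaD strain BB579, replicative lifespan model yeast; buffer or medium: CSMM-D restrictive synthetic medium containing dextrose (glucose); compound: 10 µM single dose, DMSO 0.25%; timing: 48 h compound exposure at 30 °C after 4 h preincubation; signal: turbidity as optical density at 615 nm; benchmarks: positive control amphotericin B 10 µg/mL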
WT yeast gro inh: growth inhibition of WT yeast, mitochondrial fusion screen. mitochondrial fusion phenotypic screen, WT strain. inhibition, % at 10 µM. actives 2.1% (n = 190,000). AID 1362; in the data active = inhibition above about 58%; tested in S. cerevisiae
Yeast lifespan up: yeast lifespan extension; S. cerevisiae growth with nicotinamide, OD615; deaD strain in restrictive glucose medium; inhibition of the nicotinamide effect, % at 10 µM; actives 0.68% (n = 130,000);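 active = inhibition above a set limit, placed 3 SD over the median of all compounds, cut at about 26% in these data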;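 note: 0% = nicotinamide-treated wells and 100% = cells grown without nicotinamide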
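Measured by: optical density (absorbance) at 615 nm; System: modified budding yeast, DeaD strain; Medium: restrictive CSMM-D dextrose medium; Timing: 4 h preincubation then 48 h treatment at 30 °C.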
Measles CPE: protection of cells from measles virus. Measles virus-infected cells, CPE protection, absorbance. protection (pct of control), % at 4 µM. actives 1.5% (n = 140,000). AID 841; in the data active = protection mostly above about 24%, no sharp cut-off; inactive = mostly below about 26%
hDAT+cocaine: human DAT dopamine uptake with cocaine, either direction; Q01959; LLC-PK1 hDAT cells, [14C]-dopamine uptake with cocaine IC80; actives deviate in either direction; B-score at 10 µM; actives 1.3% (n = 110,000); AID 449768;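 active = Z score or B-score, a plate-position-corrected score, falls beyond the plate's 99.7% confidence bounds, in either direction; inactive = both scores lie inside the 99.7% bounds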;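 note: scored against the spread of the other compound wells on the same plate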
Target sequence (Q01959 whole entry, looked up): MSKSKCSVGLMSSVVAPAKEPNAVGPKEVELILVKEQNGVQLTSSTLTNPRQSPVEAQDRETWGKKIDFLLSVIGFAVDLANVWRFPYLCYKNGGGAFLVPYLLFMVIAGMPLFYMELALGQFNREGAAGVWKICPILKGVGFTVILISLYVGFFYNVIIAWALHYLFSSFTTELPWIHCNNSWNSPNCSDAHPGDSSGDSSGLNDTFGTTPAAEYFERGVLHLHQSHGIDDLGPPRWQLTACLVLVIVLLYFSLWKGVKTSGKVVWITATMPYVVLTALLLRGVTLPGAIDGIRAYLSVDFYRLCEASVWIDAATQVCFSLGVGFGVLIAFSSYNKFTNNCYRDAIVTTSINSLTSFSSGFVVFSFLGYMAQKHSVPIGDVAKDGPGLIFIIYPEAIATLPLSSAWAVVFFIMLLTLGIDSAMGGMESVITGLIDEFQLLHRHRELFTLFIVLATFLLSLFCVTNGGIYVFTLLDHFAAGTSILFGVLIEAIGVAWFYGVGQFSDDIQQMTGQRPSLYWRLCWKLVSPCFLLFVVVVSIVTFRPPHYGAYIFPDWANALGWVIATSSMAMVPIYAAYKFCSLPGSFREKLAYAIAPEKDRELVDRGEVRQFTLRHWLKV
RAM inhibit: inhibitors of the yeast RAM network; actives 1.8% (n = 190,000); inhibition, % at 50 µM; AID 868; S. cerevisiae dse1pr::URA3 reporter, 5-FOA growth OD615, 2 d; analog-sensitive cbk1-as2 kinase mutant strain;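 active = inhibition above a set limit, 3 SD over mean compound inhibition, cut at about 8.4% in these data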;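 note: 0% = DMSO-only wells with no growth and 100% = 10 µM 1-NA-PP1 full growth; inhibition rescues growth on 5-FOA so higher OD means more RAM inhibition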
Numbers without * were called inactive; nt = no result shown.

SMILES	Yeast growth inh	WT yeast gro inh	Yeast lifespan up	Measles CPE	hDAT+cocaine	RAM inhibit
Cc1nn(-c2ccccc2)c(=S)n1-c1ccccc1	-7	-10	-2	9	1.6	1
CN(C)S(=O)(=O)c1ccc(Cl)c(NC(=O)COC(=O)CN2C(=O)C3CCCCC3C2=O)c1 (stereo unspecified)	nt	-18	nt	nt	nt	1
O=C(N/N=C/c1ccc([N+](=O)[O-])s1)c1cccnc1	-17	1	-3	41	nt	-2
O=C(Nc1ccc(N2CCOCC2)cc1)Nc1ccc2nsnc2c1	nt	0	nt	nt	nt	5
CCCNC(=O)C1CCN(c2cc(-c3ccccc3)nc3ncnn23)CC1	nt	-7	nt	nt	nt	2
CCOC(=O)c1cnc(-n2nc(C)cc2C)nc1NCc1ccc2c(c1)OCO2	-48	45	-9	10	-7*	2
O=C(c1cccs1)N1CCCC(c2ccccc2)C1 (stereo unspecified)	-35	15	-9	20	-0.42	1
Cc1sc(NC(=O)c2ccccc2)c(C(=O)c2ccccc2)c1C	-34	34	-5	7	nt	11*
COc1cc(OC)cc(C(=O)NC2CCN(CC(=O)Nc3cccc4ccccc34)CC2)c1	-14	-12	nt	13	3.5*	0
COc1ccc(-n2c(SCC(=O)N3CCCC3)nc3c([nH]c4ccccc43)c2=O)cc1	nt	22	nt	nt	nt	nt
O=S(=O)(c1ccccc1C(F)(F)F)N1CCOCC1	-18	23	-5	14	-0.0052	-1
Cc1cccnc1Nc1nc(-c2ccccn2)cs1	95*	-3	-15	5	-0.73	1
CCOc1cc(C)nc(NCc2ccccc2)n1	-69	15	-16	5	0.67	3
Cc1cc(=O)[nH]c(SCc2nc3ccccc3s2)n1	46*	13	-13	9	-0.018	0
CC(=O)C1=C(c2ccc(Br)cc2)C(=O)c2ccccc2C1=O	-6	93*	-10	11	nt	4
Cc1ccc(Nc2ccc(C(=O)O)cc2N)cc1	-21	73*	-21	9	0.27	-1
CSc1nnc2c(n1)c(C)nn2-c1ccc(C)cc1	-8	-9	nt	38*	0.13	2
O=C(COC(=O)c1cccc(C(=O)OCC(=O)NC2CC2)n1)NC1CC1	nt	-5	nt	nt	nt	-1
CCOC(=O)c1c(NC(=O)COC)sc(C)c1C	-28	3	nt	6	-0.9	1
Cc1nnc2c(Oc3ccccc3)nc3ccccc3n12	-3	6	-27	5	0.052	6
Cc1ccc(-c2cc(-c3ccccc3)c(C#N)c(N)n2)o1	-50	65*	-22	6	-0.56	0
Cc1ccc2nc(SCc3cccc([N+](=O)[O-])c3)nc(C)c2c1	-27	28	3	6	-0.84	11*
COc1ccc(-n2c(C)n[nH]c2=O)cc1	-22	-7	-12	68*	-0.00099	2
[N-]=[N+]=CC(=O)CC(c1ccccc1)N1C(=O)c2ccccc2C1=O (stereo unspecified)	-32	0	-10	13	nt	3
CCOC(=O)c1nnn(-c2nonc2-n2cccc2)c1CCl	-21	-8	55*	22	-2.5	1
SMILES	Yeast growth inh	WT yeast gro inh	Yeast lifespan up	Measles CPE	hDAT+cocaine	RAM inhibit
COc1ccc(Oc2ccc(S(=O)(=O)N3CCCCC3)cc2S(=O)(=O)N2CCCCC2)cc1	nt	-16	nt	nt	nt	nt
CCc1sc(N(C(=O)Cc2ccccc2)c2cccc(F)c2)nc1-c1ccc(C)cc1	-29	8	-9	5	-0.13	8.9*
C=CCn1c(N)nc2ccccc21	-22	0	12	3	-2.6*	1
C=CCn1c(O)c(N=NC(=S)Nc2ccccc2C)c2cc(S(=O)(=O)N3CCOCC3)ccc21	-47	4	1	5	nt	6
CCCn1c(SCC(=O)NCCc2ccc(Cl)cc2Cl)n[nH]c1=O	-39	-20	-3	17	3.4*	2
Cc1c(Cl)cccc1NC(=S)NC1CCN(C(C)C)CC1	nt	-4	nt	nt	nt	-1
CN(C)S(=O)(=O)c1ccc(NC(=O)N2CCN(c3ccccc3)CC2)cc1	-38	8	-10	40*	nt	3
Nc1nnnn1/N=C/c1ccc(O)cc1	-11	24	-7	50*	0.93	2
CC1(C)CC(c2nc(-c3ccccc3)cs2)CCS1 (stereo unspecified)	-5	61*	-4	6	nt	0
COc1ccc(C(=O)COC(=O)C2CCC(=O)N2)cc1 (stereo unspecified)	nt	16	nt	nt	nt	0
O=C(CC1C(=O)NCCN1Cc1cccc(Oc2ccccc2)c1)NCCCn1cccn1 (stereo unspecified)	nt	-4	nt	nt	nt	1
CCOC(=O)C1CCCN(CC(=O)Nc2c(C(=O)OC)[nH]c3ccc(C)cc23)C1 (stereo unspecified)	-24	-3	-14	38	1.9	1
COc1ccc(Cl)cc1C(=O)Nc1ccc(NC(=O)C(C)C)cc1	nt	11	nt	nt	nt	3
c1ccc(C[n+]2c(-c3ccccc3)csc2Nc2ccccc2)cc1	-16	10	7	13	nt	4
O=C(COC(=O)c1ccccc1C(=O)c1ccc(Cl)c([N+](=O)[O-])c1)NC1CCCCCC1	-12	78*	-11	30	-0.58	1
Cc1ccc(Cn2ccc(NC(=O)c3noc4c3CCCCC4)n2)cc1	1	9	-14	62*	0.055	2
Nc1c(C(=O)Nc2ccccc2)sc2nc(-c3ccco3)ccc12	-11	-8	-18	10	0.1	11*
Cc1cc(C)nc(N/N=C/c2cc(C)n(CC(F)(F)F)c2C)n1	nt	2	nt	nt	nt	-1
O=C(CCn1nnc2ccccc21)Nc1nnc(-c2ccccc2F)s1	-9	-12	-4	3	1.4	3
O=C(NC(=S)Nc1cc([N+](=O)[O-])ccc1O)c1cccnc1	nt	15	nt	nt	nt	2
COc1ccc(-c2nc(C#N)c(N3CCCCCC3)o2)cc1OC	-81	-7	-8	2	2.5	1
Cc1ccc(NC(=S)c2nc3ccccc3s2)cc1	-42	8	-13	28	-0.45	6
O=C(NCc1ccncc1)C1CCCCC1	6	3	-8	32	-8*	0
CCOc1ccc(CCNC(=O)c2cccc(C#N)c2)cc1OCC	nt	-5	nt	nt	nt	1
COc1ccc(C(=O)NC2CCN(C(=S)Nc3cccc(C)c3C)CC2)cc1	-49	6	-2	4	nt	8.6*
CCOc1ccc(S(=O)(=O)n2cc(-c3ccc(F)cc3)c(N)n2)cc1	-7	-3	-4	2	-0.081	6
Cc1cccc2nc(CSc3ccc(Cl)cc3)cn12	nt	73*	nt	nt	nt	1
COc1cc(NC(c2ccccc2)c2ccccc2)cc(OC)c1OC	nt	40	nt	nt	nt	8.4*

Screens (PubChem BioAssay)
